Tests used:
[1] = molecular target: T1, Replicase polyprotein 1ab (Severe acute respiratory syndrome coronavirus 2, UniProt P0DTD1); experiment: Inhibition of eGFP fused SARS-CoV2 main protease transfected in HEK293T/17 cells incubated for 72 hrs by fluorescence based flow cytometry analysis; type: cell-based
[2] = molecular target: T1, Replicase polyprotein 1ab; experiment: Inhibition of His/SUMO tagged SARS-CoV2 main protease expressed in Escherichia coli BL21 (DE3) cells using Dabcyl-KTSAVLQSGFRKME-Edans as substrate preincubated for 30 mins followed by substrate addition and measured after 30 mins by fluorescence plate reader analysis
[3] = Cytotoxicity against HEK293T/17 cells by MTT assay; type: toxicity, cell-based; details: human
Procedure, shortened: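 MTT viability assay in 293T cells. CC50 is derived from cytotoxicity curves of compound concentration versus viability.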

[4] = tested on: SARS-CoV-2; experiment: Antiviral activity against SARS-Cov2 Beta infected in African green monkey Vero E6 cells assessed as viral plaque reduction measured after 3 days by plaque reduction neutralization test; type: functional, organism-based; details: Severe acute respiratory syndrome coronavirus 2, Beta, Vero C1008, 72 h
[5] = tested on: SARS-CoV-2; experiment: Antiviral activity against SARS-Cov2 Delta infected in African green monkey Vero E6 cells assessed as viral plaque reduction measured after 3 days by plaque reduction neutralization test; type: functional, organism-based; details: Severe acute respiratory syndrome coronavirus 2, Delta, Vero C1008, 72 h
[6] = tested on: SARS-CoV-2; experiment: Antiviral activity against SARS-Cov2 USA-WA1/2020 infected in African green monkey Vero E6 cells assessed as viral plaque reduction measured after 3 days by plaque reduction neutralization test; type: functional, organism-based; details: Severe acute respiratory syndrome coronavirus 2, USA-WA1/2020, Vero C1008, 72 h

| SMILES | EC50 [1] | IC50 [2] | CC50 ([3]; HEK293T/17 cells) | EC50 [4] | EC50 [5] | EC50 [6] | CC50 ([3]; hek293t/17) |
| --- | --- | --- | --- | --- | --- | --- | --- |
| CC(C)[C@H](NC(=O)OCc1ccccc1)C(=O)N[C@@H](Cc1cccs1)C(=O)N[C@H](C=O)C[C@@H]1CCNC1=O | Nd(Insoluble) | Nd(Insoluble) |  |  |  |  |  |
| C[C@@H](OC(C)(C)C)[C@H](NC(=O)OCc1ccccc1)C(=O)N[C@@H](CC(C)(C)C)C(=O)N[C@H](C=O)C[C@@H]1CCNC1=O |  |  | > 200 µM | 1.2 µM | 0.58 µM | 1.2 µM |  |
| CC(OC(C)(C)C)[C@H](NC(=O)OCc1ccccc1)C(=O)N[C@@H](CC1CCCCC1)C(=O)N[C@H](C=O)C[C@@H]1CCNC1=O (single isomer, unassigned) |  |  |  |  |  |  | 109 µM |
| CC(C)C[C@H](NC(=O)[C@@H](NC(=O)OCc1cccc(Cl)c1)[C@@H](C)OC(C)(C)C)C(=O)N[C@H](C=O)C[C@@H]1CCNC1=O |  |  |  | 0.65 µM | 1.6 µM | 1.9 µM | 183 µM |
| CC(C)[C@H](NC(=O)OCc1cccc(Cl)c1)C(=O)N[C@@H](CC1CCCCC1)C(=O)N[C@H](C=O)C[C@@H]1CCNC1=O |  |  |  | > 5 µM | 3.2 µM | > 5 µM | 114 µM |
| C[C@@H](OC(C)(C)C)[C@H](NC(=O)OCc1cccc(Cl)c1)C(=O)N[C@@H](CC1CCCCC1)C(=O)N[C@H](C=O)C[C@@H]1CCNC1=O |  |  |  | 1.6 µM | 0.87 µM | 2.2 µM | 130 µM |
| C[C@@H](OC(C)(C)C)[C@H](NC(=O)OCc1ccccc1)C(=O)N[C@@H](CC1CC1)C(=O)N[C@H](C=O)C[C@@H]1CCNC1=O |  |  | > 200 µM | 1.8 µM | 1.1 µM | 1.2 µM |  |
| CC(C)(C)C[C@H](NC(=O)[C@@H](NC(=O)OCc1ccccc1)C(C)(C)C)C(=O)N[C@H](C=O)C[C@@H]1CCNC1=O |  |  | > 200 µM | 0.71 µM | 5 µM | > 5 µM |  |

— ChEMBL document CHEMBL5113464, “A multi-pronged evaluation of aldehyde-based tripeptidyl main protease inhibitors as SARS-CoV-2 antivirals” (Eur J Med Chem, 2022)
